Data as given in ChEMBL document CHEMBL1121917, “Structure--activity relationships in a broad-spectrum anthelmintic series. Acid chloride phenylhydrazones. 1. Aryl substitutions and chloride variations” (1981).

Experiments:
Mus musculus [1] = species: Mus musculus; experiment: Percent clearance of Nematospiroides dubius from mouse after oral treatment of 0.12 mg/mouse/day; type: functional
Summary of the method: (§1)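 Mice naturally carrying Syphacia obvelata were experimentally infected with Nematospiroides dubius and Hymenolepis nana, then grouped after a 2-week prepatency. Finely ground compound was suspended in aqueous 0.10% carboxymethylcellulose, 0.04% polysorbate 80 and 0.0042% polyparaben, and 0.1 mL was given orally by cannula once daily for 4 days to five mice. Necropsy followed 2 days later, scoring presence or absence of each parasite. Control clearance was subtracted from the treated clearance.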

Mus musculus [2] = species: Mus musculus; experiment: Percent clearance of Hymenolepis nana from mouse after oral treatment of 0.12 mg/mouse/day; type: functional; summary of the method: as §1
Mus musculus [3] = species: Mus musculus; experiment: Percent clearance of Nematospiroides dubius from mouse after oral treatment of 1.87 mg/mouse/day; type: functional; summary of the method: as §1
Ovis aries [4] = experiment: Percent reduction in Strongyloides eggs per gram, after treatment with 450 mg/kg dose of compound perorally in sheep; type: functional, Egg; conditions: route oral
Summary of the method: (§2)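 Naturally parasitized lambs, dosed orally either with a suspension by stomach tube or with finely ground compound in gelatin capsules by balling gun. Activity was scored by the clinical test method, meaning a significant fall in helminth egg counts after treatment.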

Ovis aries [5] = experiment: Percent reduction in Oesophagostomum eggs per gram, after treatment with 250 mg/kg dose of compound perorally in sheep; type: functional, Egg; conditions: route oral
Summary of the method: (§3)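 Naturally parasitized lambs were dosed orally at the stated mg/kg. Dosing was either as a suspension of finely ground compound by stomach tube, or as ground compound weighed into gelatin capsules and given by balling gun. Activity was scored by the clinical test method: the decrease in posttreatment helminth eggs per gram.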

Ovis aries [6] = experiment: Percent reduction in Moniezia eggs per gram, after treatment of 200 mg/kg dose of compound perorally in sheep; type: functional, Egg; conditions: route oral; summary of the method: as §3
Ovis aries [7] = experiment: Percent reduction in Cooperia eggs per gram, after treatment of 200 mg/kg dose of compound perorally in sheep; type: functional, Egg; conditions: route oral
Summary of the method: (§4)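 Naturally parasitized lambs received compound orally, either as the aqueous suspension by stomach tube or as finely ground powder in gelatin capsules by balling gun. Activity was judged by the clinical test method, as a significant decrease in posttreatment helminth egg counts.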

Ovis aries [8] = experiment: Percent reduction in Trichuris eggs per gram, after treatment with 350 mg/kg dose of compound perorally
Ovis aries [9] = experiment: Percent reduction in Haemonchus eggs per gram, after treatment of 250 mg/kg dose of compound perorally in sheep; type: functional, Egg; conditions: route oral; summary of the method: as §4
Ovis aries [10] = experiment: Percent reduction in Nematodirus eggs per gram, after treatment with 350 mg/kg dose of compound perorally in sheep; type: functional, Egg; conditions: route oral; summary of the method: as §3
Ovis aries [11] = experiment: Percent reduction in Trichostrongylus eggs per gram, after treatment with 450 mg/kg dose of compound perorally in sheep; type: functional, Egg; conditions: route oral; summary of the method: as §2
Ovis aries [12] = experiment: Percent reduction in Ostertagia eggs per gram, after oral treatment of 250 mg/Kg dose of compound perorally in sheep; type: functional, Egg; summary of the method: as §3
Canis familiaris [13] = species: Canis familiaris; experiment: Percent reduction in Uncinaria eggs per gram, after treatment of 100 mg/dog dose of compound in a single treatment; type: functional, Canis lupus familiaris, Egg
Ovis aries [14] = experiment: Percent reduction in Strongyloides eggs per gram, after treatment of 100 mg/kg dose of compound perorally in sheep; type: functional, Egg; conditions: route oral; summary of the method: as §2
Ovis aries [15] = experiment: Percent reduction in Ostertagia eggs per gram, after treatment of 200 mg/kg dose of compound perorally in sheep; type: functional, Egg; conditions: route oral; summary of the method: as §3
Ovis aries [16] = experiment: Percent reduction in Trichostrongylus eggs per gram, treatment of 100 mg/kg dose of compound perorally in sheep; type: functional, Egg; conditions: route oral
Canis familiaris [17] = species: Canis familiaris; experiment: Percent reduction in Ancylostoma eggs per gram, after treatment of 100 mg/dog dose of compound in a single treatment; type: functional, Canis lupus familiaris, Egg
Summary of the method: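 Dogs naturally infected with Toxascaris leonina were experimentally infected with mixed Ancylostoma caninum and Uncinaria stenocephala larvae. Finely ground compound was given orally in gelatin capsules. Fecal egg counts were taken three times before and three times after treatment, and activity was taken as the fall in egg counts.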

Ovis aries [18] = experiment: Percent reduction in Strongyloides eggs per gram, after treatment with 350 mg/kg dose of compound perorally in sheep; type: functional, Egg; conditions: route oral; summary of the method: as §2
Ovis aries [19] = experiment: Percent reduction in Haemonchus eggs per gram, after oral treatment of 100 mg/kg dose of compound perorally in sheep; type: functional, Egg; summary of the method: as §4
Ovis aries [20] = experiment: Percent reduction in Cooperia eggs per gram, after treatment with 400 mg/kg dose of compound perorally in sheep; type: functional, Egg; conditions: route oral; summary of the method: as §4
Ovis aries [21] = experiment: Percent reduction in Trichostrongylus eggs per gram, after ral treatment of 200 mg/kg dose of compound perorally in sheep; type: functional, Egg; conditions: route oral; summary of the method: as §2
Ovis aries [22] = experiment: Percent reduction in Trichuris eggs per gram, after treatment with 450 mg/kg dose of compound perorally in sheep; type: functional, Egg; conditions: route oral; summary of the method: as §2
Ovis aries [23] = experiment: Percent reduction in Moniezia eggs per gram, after treatment with 400 mg/kg dose of compound perorally in sheep; type: functional, Egg; conditions: route oral; summary of the method: as §3
Ovis aries [24] = experiment: Percent reduction in Oesophagostomum eggs per gram, after treatment with 400 mg/kg dose of compound perorally in sheep; type: functional, Egg; conditions: route oral; summary of the method: as §3
Ovis aries [25] = experiment: Percent reduction in Strongyloides eggs per gram, after treatment with 400 mg/kg dose of compound perorally in sheep; type: functional, Egg; conditions: route oral; summary of the method: as §2
Ovis aries [26] = experiment: Percent reduction in Ostertagia eggs per gram, after treatment with 400 mg/kg dose of compound perorally in sheep; type: functional, Egg; conditions: route oral; summary of the method: as §2
Ovis aries [27] = experiment: Percent reduction in Ostertagia eggs per gram, after treatment with 450 mg/kg dose of compound perorally in sheep; type: functional, Egg; conditions: route oral; summary of the method: as §2
Ovis aries [28] = experiment: Percent reduction in Haemonchus eggs per gram, after treatment with 400 mg/kg dose of compound perorally in sheep; type: functional, Egg; conditions: route oral; summary of the method: as §3
Ovis aries [29] = experiment: Percent reduction in Oesophagostomum eggs per gram, after treatment of 200 mg/kg dose of compound perorally in sheep; type: functional, Egg; conditions: route oral; summary of the method: as §3
Ovis aries [30] = experiment: Percent reduction in Ostertagia eggs per gram, after treatment of 100 mg/kg dose of compound perorally in sheep; type: functional, Egg; conditions: route oral; summary of the method: as §3
Ovis aries [31] = experiment: Percent reduction in Trichostrongylus eggs per gram, after treatment with 350 mg/kg dose of compound perorally in sheep; type: functional, Egg; conditions: route oral
Ovis aries [32] = experiment: Percent reduction in Haemonchus eggs per gram, after treatment with 450 mg/kg dose of compound perorally in sheep; type: functional, Egg; conditions: route oral; summary of the method: as §3
Ovis aries [33] = experiment: Percent reduction in Nematodirus eggs per gram, after treatment of 100 mg/kg dose of compound perorally in sheep; type: functional, Egg; conditions: route oral; summary of the method: as §3
Ovis aries [34] = experiment: Percent reduction in Nematodirus eggs per gram, after treatment with 400 mg/kg dose of compound perorally in sheep; type: functional, Egg; conditions: route oral; summary of the method: as §3
Ovis aries [35] = experiment: percent reduction in Strongyloides eggs per gram, after treatment with 250 mg/kg dose of compound perorally in sheep; type: functional, Egg; conditions: route oral
Canis familiaris [36] = species: Canis familiaris; experiment: Percentt reduction in Toxascaris eggs per gram, after treatment of 100 mg/dog dose of compound in a single treatment; type: functional, Canis lupus familiaris, Egg
Ovis aries [37] = experiment: Percent reduction in Trichuris eggs per gram, after treatment of with 200 mg/kg dose of compound perorally in sheep; type: functional, Egg; conditions: route oral
Ovis aries [38] = experiment: Percent reduction in Ostertagia eggs per gram, after treatment with 350 mg/kg dose of compound perorally in sheep; type: functional, Egg; conditions: route oral; summary of the method: as §2
Mus musculus [39] = species: Mus musculus; experiment: Percent clearance of Hymenolepis nana from mouse after oral treatment of 1.87 mg/mouse/day; type: functional; summary of the method: as §1
Ovis aries [40] = experiment: Percent reduction in Trichuris eggs per gram, after treatment with 400 mg/kg dose of compound perorally in sheep; type: functional, Egg; conditions: route oral; summary of the method: as §2
Ovis aries [41] = experiment: Percent reduction in Cooperia eggs per gram, after treatment of 100 mg/kg dose of compound perorally in sheep; type: functional, Egg; conditions: route oral; summary of the method: as §4
Ovis aries [42] = experiment: Percent reduction in Trichuris eggs per gram, after treatment with 250 mg/kg dose of compound perorally in sheep; type: functional, Egg; conditions: route oral; summary of the method: as §2
Ovis aries [43] = experiment: Percent reduction in Haemonchus eggs per gram, after treatment of 200 mg/kg dose of compound perorally in sheep; type: functional, Egg; conditions: route oral; summary of the method: as §4
Ovis aries [44] = experiment: Percent reduction in Nematodirus eggs per gram, after treatment with 250 mg/kg dose of compound perorally in sheep; type: functional, Egg; conditions: route oral; summary of the method: as §3
Ovis aries [45] = experiment: Percent reduction in Oesophagostomum eggs per gram, after treatment of 100 mg/kg dose of compound perorally in sheep; type: functional, Egg; conditions: route oral; summary of the method: as §3
Ovis aries [46] = experiment: Percent reduction in Trichuris eggs per gram, after treatment of 100 mg/kg dose of compound perorally in sheep; type: functional, Egg; conditions: route oral
Ovis aries [47] = experiment: Percent reduction in Nematodirus eggs per gram, after treatment of 200 mg/kg dose of compound perorally in sheep; type: functional, Egg; conditions: route oral; summary of the method: as §3
Ovis aries [48] = experiment: Percent reduction in Trichostrongylus eggs per gram, after treatment with 400 mg/kg dose of compound perorally in sheep; type: functional, Egg; conditions: route oral; summary of the method: as §2
Ovis aries [49] = experiment: Percent reduction in Strongyloides eggs per gram, after treatment of 200 mg/kg dose of compound perorally in sheep; type: functional, Egg; conditions: route oral; summary of the method: as §2
Ovis aries [50] = experiment: Percent reduction in Trichostrongylus eggs per gram, after oral treatment of 250 mg/kg dose of compound perorally in sheep; type: functional, Egg; summary of the method: as §2
Ovis aries [51] = experiment: Percent reduction in Oesophagostomum eggs per gram, after treatment with 350 mg/kg dose of compound perorally in sheep; type: functional, Egg; conditions: route oral; summary of the method: as §3

Cc1cccc(/C(Cl)=N/Nc2ccccc2)c1
Parasite_Clearance (Mus musculus [1]): 0% | Parasite_Clearance (Mus musculus [2]): 0%

FC(F)(F)c1cccc(/C(Cl)=N/Nc2ccccc2)c1
Parasite_Clearance (Mus musculus [3]): 0% | Reduction (Ovis aries [4]): 100% | Reduction (Ovis aries [5]): 91% | Reduction (Ovis aries [6]): 100% | Reduction (Ovis aries [7]): 100% | Reduction (Ovis aries [8]): 0% | Reduction (Ovis aries [9]): 84% | Reduction (Ovis aries [10]): 100% | Reduction (Ovis aries [11]): 100% | Reduction (Ovis aries [12]): 86% | Reduction (Canis familiaris [13]): 100% | Reduction (Ovis aries [14]): 98% | Reduction (Ovis aries [15]): 100% | Reduction (Ovis aries [16]): 97% | Reduction (Canis familiaris [17]): 100% | Reduction (Ovis aries [18]): 100% | Reduction (Ovis aries [19]): 98% | Reduction (Ovis aries [20]): 100% | Reduction (Ovis aries [21]): 99% | Reduction (Ovis aries [22]): 0% | Reduction (Ovis aries [23]): 100% | Reduction (Ovis aries [24]): 100% | Reduction (Ovis aries [25]): 100% | Reduction (Ovis aries [26]): 100% | Reduction (Ovis aries [27]): 100% | Reduction (Ovis aries [28]): 100% | Reduction (Ovis aries [29]): 100% | Reduction (Ovis aries [30]): 98% | Reduction (Ovis aries [31]): 100% | Reduction (Ovis aries [32]): 100% | Reduction (Ovis aries [33]): 100% | Reduction (Ovis aries [34]): 100% | Reduction (Ovis aries [35]): 59% | Reduction (Canis familiaris [36]): 100% | Reduction (Ovis aries [37]): 0% | Reduction (Ovis aries [38]): 100% | Parasite_Clearance (Mus musculus [39]): 75% | Reduction (Ovis aries [40]): 62% | Reduction (Ovis aries [41]): 100% | Reduction (Ovis aries [42]): 57% | Reduction (Ovis aries [43]): 99% | Reduction (Ovis aries [44]): 29% | Reduction (Ovis aries [45]): 100% | Reduction (Ovis aries [46]): 35% | Reduction (Ovis aries [47]): 100% | Reduction (Ovis aries [48]): 100% | Reduction (Ovis aries [49]): 100% | Reduction (Ovis aries [50]): 71% | Reduction (Ovis aries [51]): 100%
